Drawing on ChEMBL document CHEMBL1122545, “N2-(4-Substituted-2,6-dichlorophenyl)-N1,N1-dimethylformamidines as antihypertensive and diuretic agents” (J Med Chem, 1984), this text covers Diuretic activity, HR and MABP for one compound.

Series [1] in a line: Diuretic activity was determined expressed as Na+(sodium) excreted in milli equivalents was reported for a duration of 5 hours after administration of a dose of 25 mg/Kg. The following applies: in vivo. Type of series: ADME, Urine. The gist of the method: (§1)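 Male SH rats (Okamoto strain), 16 weeks old, dosed orally by gavage with compound dispersed in 3% starch in normal saline at 2 mL/kg. Oral normal saline load, then individual metabolism cages; 0-5 h urine collected, Na+ and K+ measured by flame photometry. Rats redosed at 24 h without the saline load. MABP and HR taken by femoral arterial puncture under local anesthetic 4 h after the second dose.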

Series [2] is described as follows: Diuretic activity was determined expressed as volume of urine excreted in mL was reported at a dose of 25 mg/Kg. Format: ADME. The following applies: in vivo. The essentials: as §1
Series [3] has as its system Rattus norvegicus. In words: Diuretic activity was determined in SH rats expressed as K(+) (potassium) excreted in milli equivalents was reported for a duration of 5 hours after administration of a dose of 25 mg/Kg. Format: ADME, organism-based, Urine. The following applies: in vivo. The essentials:
as §1

The subject of series [4] is Rattus norvegicus. In words: Antihypertensive activity determined as heart rate in SH rats, was reported at a dose of 25 mg/Kg. Format: functional. The essentials: as §1
In series [5] the test system is Rattus norvegicus. The series can be described thus: Antihypertensive activity in SH rats, and mean arterial blood pressure was reported at a dose of 25 mg/Kg. Format: functional, Artery. The essentials: as §1

With `Cc1cc(N(C)C)ccc1CNc1cc(Cl)c(/N=C/N(C)C)c(Cl)c1`, the Diuretic activity amounted to 2.59 m equiv in series [1], 25.5 mL in series [2] and 0.6 m equiv in series [3]. In series [4], the HR turned out to be 270 beats min-1. The compound further gave an MABP in series [5] of 138 mmHg.
